According to ChEMBL document CHEMBL1156988, “Synthesis and antibacterial studies of binaphthyl-based tripeptoids. Part 1” (2010):
Converted amounts (≈) assume the structure as drawn.

Key:
[1] = tested on: Staphylococcus aureus; experiment: Antibacterial activity against Staphylococcus aureus 6538P after overnight incubation; format: functional
Procedure, shortened: (§1)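 Strains were grown in Luria Broth. Overnight stationary-phase cultures were diluted 1:1000 into fresh medium with twofold compound dilutions, highest typically 128 µg/ml, in 96-well plates. Incubated overnight at 37 °C. MIC recorded as the […].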

[2] = tested on: Staphylococcus epidermidis; experiment: Antibacterial activity against Staphylococcus epidermidis ATCC 700562 after overnight incubation; format: functional
[3] = tested on: Enterococcus faecium; experiment: Antibacterial activity against vancomycin-resistant Enterococcus faecium 243 after overnight incubation
[4] = tested on: Enterococcus faecium; experiment: Antibacterial activity against vancomycin-resistant Enterococcus faecium 449 after overnight incubation
[5] = tested on: Enterococcus faecium; experiment: Antibacterial activity against vancomycin-resistant Enterococcus faecium 820 after overnight incubation
[6] = tested on: Enterococcus faecium; experiment: Antibacterial activity against vancomycin-resistant Enterococcus faecium 987 after overnight incubation
[7] = tested on: Staphylococcus aureus; experiment: Antibacterial activity against vancomycin intermediate Staphylococcus aureus after overnight incubation; format: functional; procedure, shortened: as §1
[8] = Staphylococcus aureus, 6538P, read-out: MIC
[9] = Enterococcus faecium, 243, read-out: MIC
[10] = Enterococcus faecium, 449, read-out: MIC
[11] = Enterococcus faecium, 820, read-out: MIC
[12] = Enterococcus faecium, 987, read-out: MIC

SMILES | MIC [1, 8] | MIC [2] | MIC [3, 9] | MIC [4, 10] | MIC [5, 11] | MIC [6, 12] | MIC [1] | MIC [3] | MIC [4] | MIC [5] | MIC [6] | MIC ([7]; read-out: MIC) | MIC [7]
CNC(=N)NCCC[C@@H](NC(=O)[C@@H](CCCCN)NC(=O)COc1ccc2ccccc2c1-c1c(OCCC(C)C)ccc2ccccc12)C(=O)N[C@@H](CC(C)C)C(=O)OCc1ccccc1.Cl.Cl | 3.13 mg/L | 3.13 mg/L | 25 mg/L | 25 mg/L | 25 mg/L | 25 mg/L | – | – | – | – | – | – | –
C=CCOc1ccc2ccccc2c1-c1c(OCC(=O)NCC(=O)N[C@H](CCCNC(=N)N)C(=O)N[C@@H](CC=C)C(=O)OCc2ccccc2)ccc2ccccc12.Cl | 15.6 mg/L | – | > 125 mg/L | 125 mg/L | 125 mg/L | > 125 mg/L | – | – | – | – | – | – | –
CC(C)CCOc1ccc2ccccc2c1-c1c(OCC(=O)N[C@H](CCCCN)C(=O)N[C@H](CCCCN)C(=O)N[C@@H](CC(C)C)C(=O)OCc2ccccc2)ccc2ccccc12.Cl.Cl | 1.95 mg/L | 1.95 mg/L | 62.5 mg/L | 31.3 mg/L | 26.1 mg/L | 62.5 mg/L | – | – | – | – | – | – | –
C=CCOc1ccc2ccccc2c1-c1c(OCC(=O)N[C@H](Cc2ccccc2)C(=O)N[C@H](CCCNC(=N)N)C(=O)N[C@@H](CC=C)C(=O)OCc2ccccc2)ccc2ccccc12.Cl | 26.1 mg/L | – | > 125 mg/L | 62.5 mg/L | 31.3 mg/L | > 125 mg/L | – | – | – | – | – | – | –
C=CCOc1ccc2ccccc2c1-c1c(OCC(=O)N[C@H](CCCC)C(=O)N[C@H](CCCNC(=N)N)C(=O)N[C@@H](CC=C)C(=O)OCc2ccccc2)ccc2ccccc12.Cl | 52.1 mg/L | – | 125 mg/L | 83 mg/L | 62.5 mg/L | 125 mg/L | – | – | – | – | – | – | –
C=CCOc1ccc2ccccc2c1-c1c(OCC(=O)N[C@H](CCCCN)C(=O)N[C@H](CCCNC(=N)N)C(=O)N[C@@H](Cc2ccccc2)C(=O)OC)ccc2ccccc12.Cl.Cl (stereo in doubt; 82) | – | – | – | – | – | – | 7.8 mg/L | 125 mg/L | 125 mg/L | 125 mg/L | 125 mg/L | – | –
C=CCOc1ccc2ccccc2c1-c1c(OCC(=O)N[C@H](CCCCN)C(=O)N[C@H](CCCCN)C(=O)N[C@@H](CC=C)C(=O)OCc2ccccc2)ccc2ccccc12.Cl.Cl | 3.9 mg/L | – | 125 mg/L | 62.5 mg/L | 62.5 mg/L | 125 mg/L | – | – | – | – | – | – | –
C=CCOc1ccc2ccccc2c1-c1c(OCC(=O)N[C@H](CCCNC(=N)N)C(=O)N[C@H](CCCNC(=N)N)C(=O)N[C@@H](CC=C)C(=O)OCc2ccccc2)ccc2ccccc12.Cl.Cl | 31.3 mg/L | – | > 125 mg/L | 125 mg/L | 125 mg/L | > 125 mg/L | – | – | – | – | – | – | –
CC(C)CCOc1ccc2ccccc2c1-c1c(OCC(=O)N[C@H](CCCCN)C(=O)N[C@H](CCCNC(=N)N)C(=O)N[C@H](CC(C)C)C(=O)OCc2ccccc2)ccc2ccccc12.Cl.Cl | 3.9 mg/L | – | 31.3 mg/L | 15.6 mg/L | 15.6 mg/L | 31.3 mg/L | – | – | – | – | – | – | –
CC(C)CCOc1ccc2ccccc2c1-c1c(OCC(=O)N[C@H](CCCCN)C(=O)N[C@H](CCN)C(=O)N[C@@H](CC(C)C)C(=O)OCc2ccccc2)ccc2ccccc12.Cl.Cl | 1.95 mg/L | – | 31.3 mg/L | 15.6 mg/L | 15.6 mg/L | 31.3 mg/L | – | – | – | – | – | – | –
CC(C)CCOc1ccc2ccccc2c1-c1c(OCC(=O)N[C@H](CCCCN)C(=O)N[C@H](CCCNC(=N)N)C(=O)N[C@@H](CC(C)C)c2ncc(Cc3ccccc3)o2)ccc2ccccc12.Cl.Cl | – | – | – | – | – | – | – | – | – | – | – | 4 mg/L | –
CC(C)CCOc1ccc2ccccc2c1-c1c(OCC(=O)N[C@H](CCCCN)C(=O)N[C@H](CCCN)C(=O)N[C@@H](CC(C)C)C(=O)OCc2ccccc2)ccc2ccccc12.Cl.Cl | 1.95 mg/L | – | 62.5 mg/L | 31.3 mg/L | 15.6 mg/L | 62.5 mg/L | – | – | – | – | – | – | –
C=CC[C@H](NC(=O)[C@@H](CCCNC(=N)N)NC(=O)[C@@H](CCCCN)NC(=O)COc1ccc2ccccc2c1-c1c(OCCC(C)C)ccc2ccccc12)C(=O)OCc1ccccc1.Cl.Cl | 3.9 mg/L | – | 31.3 mg/L | 15.6 mg/L | 15.6 mg/L | 31.3 mg/L | – | – | – | – | – | – | –
C=CCOc1ccc2ccccc2c1-c1c(OCC(=O)N[C@H](CC(C)C)C(=O)N[C@H](CCCNC(=N)N)C(=O)N[C@@H](C)C(=O)OCc2ccccc2)ccc2ccccc12.Cl | 5.2 mg/L | – | 62.5 mg/L | 62.5 mg/L | 62.5 mg/L | 62.5 mg/L | – | – | – | – | – | – | –
CC(C)CCOc1ccc2ccccc2c1-c1c(OCC(=O)N[C@H](CCCNC(=N)N)C(=O)N[C@H](CCCNC(=N)N)C(=O)N[C@@H](CC(C)C)C(=O)OCc2ccccc2)ccc2ccccc12.Cl.Cl | 1.95 mg/L | 19.5 mg/L | 62.5 mg/L | 31.3 mg/L | 15.6 mg/L | 31.3 mg/L | – | – | – | – | – | – | –
CC(C)CCOc1ccc2ccccc2c1-c1c(OCC(=O)N[C@H](CCCCN)C(=O)N[C@H](CCNC(=N)N)C(=O)N[C@@H](CC(C)C)C(=O)OCc2ccccc2)ccc2ccccc12.Cl.Cl | 2.6 mg/L | – | 52.1 mg/L | 31.3 mg/L | 27.8 mg/L | 52.1 mg/L | – | – | – | – | – | – | –

SMILES | MIC [1, 8] | MIC [2] | MIC [3, 9] | MIC [4, 10] | MIC [5, 11] | MIC [6, 12] | MIC [1] | MIC [3] | MIC [4] | MIC [5] | MIC [6] | MIC ([7]; read-out: MIC) | MIC [7]
C=CCOc1ccc2ccccc2c1-c1c(OCC(=O)N[C@H](CCCCN)C(=O)N[C@H](CCCNC(=N)N)C(=O)N[C@@H](CC=C)C(=O)OCc2ccccc2)ccc2ccccc12.Cl.Cl | 1.95 mg/L | – | 31.3 mg/L | 31.3 mg/L | 31.3 mg/L | 31.3 mg/L | – | – | – | – | – | – | –
C=CCOc1ccc2ccccc2c1-c1c(OCC(=O)N[C@H](CCCCN)C(=O)N[C@H](CCCNC(=N)N)C(=O)N[C@@H](Cc2ccccc2)C(=O)OC)ccc2ccccc12.Cl.Cl (stereo in doubt; 81) | 3.9 mg/L | – | 125 mg/L | 125 mg/L | 125 mg/L | 125 mg/L | – | – | – | – | – | – | –
C=CCOc1ccc2ccccc2c1-c1c(OCC(=O)N[C@H](CC=C)C(=O)N[C@H](CCCNC(=N)N)C(=O)N[C@@H](CC=C)C(=O)OCc2ccccc2)ccc2ccccc12.Cl | 15.6 mg/L | – | 125 mg/L | 125 mg/L | 62.5 mg/L | 125 mg/L | – | – | – | – | – | – | –
C=CCOc1ccc2ccccc2c1-c1c(OCC(=O)N[C@H](CCCCN)C(=O)N[C@H](CCCNC(=N)N)C(=O)N[C@@H](CC(C)C)C(=O)OCc2ccccc2)ccc2ccccc12.Cl.Cl | 1.95 mg/L | – | 31.3 mg/L | 31.3 mg/L | 31.3 mg/L | 31.3 mg/L | – | – | – | – | – | – | –
C=CCOc1ccc2ccccc2c1-c1c(OCC(=O)N[C@H](CCCCN)C(=O)N[C@H](CCCNC(=N)N)C(=O)N[C@@H](CC=C)C(=O)OCc2cccc3ccccc23)ccc2ccccc12.Cl.Cl | 15.6 mg/L | – | > 125 mg/L | 125 mg/L | 125 mg/L | > 125 mg/L | – | – | – | – | – | – | –
CC(C)CCOC(=O)[C@H](CC(C)C)NC(=O)[C@@H](CCCNC(=N)N)NC(=O)[C@@H](CCCCN)NC(=O)COc1ccc2ccccc2c1-c1c(OCCC(C)C)ccc2ccccc12.Cl.Cl | – | – | – | – | – | – | – | – | – | – | – | 4 mg/L | –
C=CCOc1ccc2ccccc2c1-c1c(OCC(=O)N[C@H](CCCCN)C(=O)N[C@H](CCCNC(=N)N)C(=O)NCC(=O)OCc2ccccc2)ccc2ccccc12.Cl.Cl | 3.9 mg/L | – | 125 mg/L | 62.5 mg/L | 125 mg/L | 125 mg/L | – | – | – | – | – | – | –
C=CCOc1ccc2ccccc2c1-c1c(OCC(=O)N[C@H](CCCNC(=N)N)C(=O)OCc2ccccc2)ccc2ccccc12.Cl | 3.3 mg/L | – | 62.5 mg/L | 62.5 mg/L | 62.5 mg/L | 62.5 mg/L | – | – | – | – | – | – | –
C=CCOc1ccc2ccccc2c1-c1c(OCC(=O)N[C@H](CCCCN)C(=O)N[C@H](CCCNC(=N)N)C(=O)N[C@H](CC=C)C(=O)OCc2ccccc2)ccc2ccccc12.Cl.Cl | 15.6 mg/L | – | 125 mg/L | 104 mg/L | 62.5 mg/L | 125 mg/L | – | – | – | – | – | – | –
C=CCOc1ccc2ccccc2c1-c1c(OCC(=O)N[C@H](CCCCN)C(=O)N[C@H](CCCNC(=N)N)C(=O)N[C@@H](C)C(=O)OCc2ccccc2)ccc2ccccc12.Cl.Cl | 7.8 mg/L | – | 125 mg/L | 125 mg/L | 125 mg/L | 125 mg/L | – | – | – | – | – | – | –
CN[C@H](CC(C)C)C(=O)N[C@H]1C(=O)N[C@@H](CC(N)=O)C(=O)N[C@H]2C(=O)N[C@H]3C(=O)N[C@H](C(=O)N[C@H](C(=O)O)c4cc(O)cc(O)c4-c4cc3ccc4O)[C@H](O)c3ccc(c(Cl)c3)Oc3cc2cc(c3O[C@@H]2O[C@H](CO)[C@@H](O)[C@H](O)[C@H]2O[C@H]2C[C@](C)(N)[C@H](O)[C@H](C)O2)Oc2ccc(cc2Cl)[C@H]1O [VANCOMYCIN] | 1.56 mg/L (≈ 1.08 µM) | 3.13 mg/L (≈ 2.16 µM) | 1.56 mg/L (≈ 1.08 µM) | > 25 mg/L | > 25 mg/L | 3.13 mg/L (≈ 2.16 µM) | – | – | – | – | – | – | 6 mg/L (≈ 4.14 µM)
C=CCOc1ccc2ccccc2c1-c1c(OCC(=O)N[C@H](C)C(=O)N[C@H](CCCNC(=N)N)C(=O)N[C@@H](CC=C)C(=O)OCc2ccccc2)ccc2ccccc12.Cl | 5.2 mg/L | – | 62.5 mg/L | 62.5 mg/L | 62.5 mg/L | 62.5 mg/L | – | – | – | – | – | – | –
C=CCOc1ccc2ccccc2c1-c1c(OCC(=O)NCC(=O)NCC(=O)N[C@@H](CC=C)C(=O)OCc2ccccc2)ccc2ccccc12 | 3.9 mg/L (≈ 5.69 µM) | 3.9 mg/L (≈ 5.69 µM) | 62.5 mg/L (≈ 91.1 µM) | 31.3 mg/L (≈ 45.6 µM) | 15.6 mg/L (≈ 22.7 µM) | 31.3 mg/L (≈ 45.6 µM) | – | – | – | – | – | – | –
C=CCOc1ccc2ccccc2c1-c1c(OCC(=O)N[C@H](CC(C)C)C(=O)N[C@H](CCCNC(=N)N)C(=O)N[C@@H](CC=C)C(=O)OCc2ccccc2)ccc2ccccc12.Cl | 3.9 mg/L | – | 62.5 mg/L | 31.3 mg/L | 31.3 mg/L | 62.5 mg/L | – | – | – | – | – | – | –
C=CCOc1ccc2ccccc2c1-c1c(OCCCC(=O)N[C@H](CCCNC(=N)N)C(=O)OCc2ccccc2)ccc2ccccc12.Cl | 3.9 mg/L | – | 62.5 mg/L | 62.5 mg/L | 62.5 mg/L | 125 mg/L | – | – | – | – | – | – | –
